What was measured:
[1] = test system: Mustela putorius furo; experiment: Intravenous effective dose required to produce a 1 mV increase in transmural potential difference in ferrets (GI side effect); format: functional
Procedure, shortened: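 Anesthetized male ferrets (800–1200 g), fasted 24 h before surgery, dosed iv. Transmural potential difference across jejunal wall measured with calomel half-cells and salt bridges (one in luminal fluid, other via wick electrode in serosal fluid) to an electrometer. Value is dose giving >1 mV rise in potential difference; each animal its own control.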

[2] = molecular target: Muscarinic acetylcholine receptor; experiment: Binding affinity against Muscarinic acetylcholine receptors using [3H]oxotremorine-M as radioligand in rat cortex
Procedure, shortened: (§1)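 Rat cortex radioligand displacement with [³H]oxotremorine-M, which labels the agonist conformational state of muscarinic receptors without subtype selectivity. Affinity is reported as Ki (nM) ± SEM.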

[3] = test system: Mustela putorius furo; experiment: Minimum intravenous effective dose required to inhibit jejunal motility in ferrets; format: functional
Procedure, shortened: (§2)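 Anesthetized male ferrets (800–1200 g), fasted 24 h before surgery, dosed iv. Spontaneous jejunal motility recorded manometrically via catheters inserted into jejunum. Value is minimum effective (threshold) dose inhibiting motility; each animal its own control; number of determinations recorded, SEM given when replicates differed.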

[4] = test system: Mus musculus; experiment: Analgesic activity measured using mouse writhing antinociceptive assay after subcutaneous administration; format: functional; conditions: sc
Procedure, shortened: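 Male Cr1:CF1 mice, groups of 5–10, given vehicle or compound sc; 25 min later 0.5% acetic acid ip. Writhes per mouse counted in individual chambers 5–10 min after acid (30–35 min post-dose), expressed as mean writhes over 5 min. ED50 from linear regression.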

[5] = test system: Mustela putorius furo; experiment: Minimum intravenous effective dose required to inhibit spontaneous motility in ferrets; format: functional; procedure, shortened: as §2
[6] = Mean plasma concentration measured 1 h following an oral dose of 30 mg/kg; format: ADME, organism-based; parameters: dose 30 mg/kg, route oral
Procedure, shortened: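 Rats dosed orally at 30 mg/kg; parent compound plasma concentration measured 1 h after dosing, reported as mean.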

[7] = molecular target: Muscarinic acetylcholine receptor; experiment: Binding affinity against Muscarinic acetylcholine receptor using [3H]oxotremorine-M as radioligand in rat cortex; procedure, shortened: as §1

| SMILES | ED (1mV) [1] [mg/kg] | Ki [2] [nM] | Dose [3] [mg/kg] | ED50 [4] [mg/kg] | ED50 [5] [mg/kg] | concentration at 1 h [6] [ng/mL] | Ki [7] [nM] |
| --- | --- | --- | --- | --- | --- | --- | --- |
| CCCCSc1nccnc1C1CN2CCC1CC2 (configuration not stated) | 0.03 | 0.5 | 0.003 | 3.2 | – | – | – |
| CN1CCC=C(c2nsnc2SCCCc2ccccc2)C1 | 0.03 | 1 | 0.01 | > 10 | – | – | – |
| FC(F)(F)CCCSc1nsnc1[C@@H]1CN2CCC[C@@H]1C2 | 0.002 | 0.33 | – | 0.35 | 0.017 | – | – |
| FC(F)(F)CCSc1nsnc1[C@@H]1CN2CCC[C@@H]1C2 | 0.01 | 0.44 | 0.003 | 0.1 | – | – | – |
| CCCCSc1nsnc1C1CN2CCC1CC2 (configuration not stated) [VEDACLIDINE] | 0.01 | 0.4 | 0.003 | 0.19 | – | – | – |
| FC(F)(F)CCCSc1nsnc1[C@H]1CN2CCC[C@@H]1C2 | >0.03 | 9.6 | – | 1.8 | 0.0053 | – | – |
| FC(F)(F)CCCCSc1nsnc1[C@@H]1CN2CCC[C@@H]1C2 | 0.01 | 0.24 | 0.001 | 0.07 | – | – | – |
| FC(F)(F)CCCSc1nsnc1[C@H]1CN2CCC[C@H]1C2 | 0.015 | 0.42 | – | 0.1 | 0.00017 | 805 | – |
| CCCCOc1nsnc1C1=CCCN(C)C1 | 0.007 | 1.4 | 0.003 | 0.41 | – | – | – |
| CN1[C@@H]2CC[C@H]1C[C@@H](OC(=O)C(CO)c1ccccc1)C2 (some centres not stated) [ATROPINE] | >0.03 | – | – | > 30 | 0.00073 | – | – |
| CCCCSc1nsnc1[C@@H]1CN2CCC[C@@H]1C2 | 0.001 | 0.45 | 0.001 | 0.19 | – | 21 | – |
| CCCCSc1nsnc1C1=CCCNC1 | 0.03 | 3.5 | 0.03 | 0.14 | – | – | – |
| FC(F)(F)CCCSc1nsnc1[C@@H]1CN2CCC[C@H]1C2 | >0.03 | 25 | – | > 10 | 0.0047 | – | – |
| CC(C)CCCSc1nsnc1C1CN2CCCC1C2 (racemic) | 0.003 | 0.91 | 0.03 | 0.95 | – | – | – |
| CCCCCCSc1nsnc1C1=CCCN(CC)C1 | >0.03 | 18 | >0.03 | > 10 | – | – | – |
| C=CCCCCOc1nsnc1C1=CCCN(C)C1 | 0.003 | 3 | 0.03 | 0.9 | – | – | – |
| FC(F)(F)CCCSc1nsnc1C1CN2CCCC1C2 (racemic) | 0.03 | – | 0.001 | 0.1 | – | – | 0.4 |
| CN1CC[C@]23c4c5ccc(O)c4O[C@H]2[C@@H](O)C=C[C@H]3[C@H]1C5 [MORPHINE] | – | – | – | 0.3 | – | – | – |
| CCCCSc1nsnc1C1CN2CCCC1C2 (racemic) | 0.001 | 0.36 | 0.001 | 0.03 | – | – | – |
| CN1CCC=C(c2nsnc2SCCCc2cccs2)C1 | 0.03 | 10 | 0.03 | > 10 | – | – | – |
| CCCCCCSc1nccnc1C1CN2CCC1CC2 (configuration not stated) | >0.03 | 4 | >0.03 | 2.3 | – | – | – |

From ChEMBL document CHEMBL1130414, “Muscarinic analgesics with potent and selective effects on the gastrointestinal tract: potential application for the treatment of irritable bowel syndrome” (J Med Chem, 1997)
